Usually inhibition stands for the percentage by which the read-out fell short of the control. As a reminder, the IC50 is the concentration that gives 50% inhibition.

From ChEMBL document CHEMBL3351926, “Altertoxins with potent anti-HIV activity from Alternaria tenuissima QUE1Se, a fungal endophyte of Quercus emoryi” (Bioorg Med Chem, 2014) come the findings set out here.

Each structure is given as a SMILES string. Active and inactive are the calls of the source. The calls are words filed in the database; no cut-off is given here.

Data set [1] relates to Human immunodeficiency virus 1. Nature of the data set: Antiviral activity against HIV1 infected in human A3.01 cells assessed as inhibition of viral replication at 1.5 ug/ml. The data set is classed as functional. In short, it runs like this: (§1)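 A3.01 T lymphocytes were infected with HIV-1 LAV in the presence of compound at a single concentration, 1.5 or 0.5 μg/mL, chosen from the A3.01 cytotoxicity data. Supernatant virus was measured by reverse transcriptase assay, and inhibition was scored on the peak day of virus production. Controls were DMSO at a matching concentration, AZT at 10 and 20 μM, untreated infected cells and mock cells.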

Data set [2] has as its system Human immunodeficiency virus 1. Nature of the data set: Antiviral activity against HIV1 infected in human A3.01 cells assessed as complete inhibition of viral replication at 2.20 uM. The data set is classed as functional, organism-based. In short, it runs like this: (§2)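 A3.01 T cells were infected with HIV-1 LAV in the presence of decreasing compound concentrations, lowered until viral replication reappeared. Virus in culture supernatants was measured by reverse transcriptase assay 9 days post-infection, the peak day for the untreated control. Replication was expressed as % of the untreated (concentration 0) control. Results are the mean and standard deviation of duplicate determinations, and IC50 was read from the dose–response curves.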

The test system of data set [3] is Human immunodeficiency virus 1. The data set is described as follows: Antiviral activity against HIV1 infected in human A3.01 cells assessed as inhibition of viral replication. It is filed as functional, organism-based. The method, boiled down:
as §2

A short description of data set [4]: Therapeutic index, ratio of CC50 for human A3.01 cells to IC50 for HIV1 infected in human A3.01 cells. It is filed as cell-based. The conditions noted are these: A3.01 cells (uninfected for CC50; HIV1-infected for IC50). The method, boiled down:
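The index was calculated from A3.01 cytotoxicity data together with the IC50 for HIV-1 LAV replication in A3.01 cells. Replication was measured by supernatant reverse transcriptase assay 9 days post-infection on dose–response curves run in duplicate.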

Data set [5] concerns Human immunodeficiency virus 1. Nature of the data set: Antiviral activity against HIV1 infected in human A3.01 cells assessed as complete inhibition of viral replication at 1.50 uM. It is filed as functional, organism-based. In short, it runs like this:
as §2

Data set [6] deals with Human immunodeficiency virus 1. Nature of the data set: Antiviral activity against HIV1 infected in human A3.01 cells assessed as inhibition of viral replication at 0.5 ug/ml. It is filed as functional. In short, it runs like this:
as §1

The test system of data set [7] is Human immunodeficiency virus 1. The data set is described as follows: Antiviral activity against HIV1 infected in human A3.01 cells assessed as complete inhibition of viral replication at 20 uM. The data set is classed as functional, organism-based. In short, it runs like this:
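Human A3.01 T-lymphocytes infected with HIV-1 LAV strain while exposed to compound. Virus levels in culture supernatants measured by reverse transcriptase assay. Inhibition read on peak day of virus production, 9 days post-infection in the untreated control. Compared against untreated infected cells, DMSO vehicle at matching concentration, and uninfected mock cells.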

On to `O=C1C=C[C@H]2c3c(ccc(O)c31)-c1ccc(O)c3c1[C@H]2[C@H]1O[C@H]1C3=O`, for which the inhibition at 1.5 µg/mL in data set [1] was 33%.

Consider `O=C1C[C@H](O)[C@@H]2c3c(ccc(O)c31)-c1ccc(O)c3c1[C@@]2(O)CCC3=O` [ALTERTOXIN I], for which the inhibition at 1.5 µg/mL in data set [1] amounted to 97%. Moreover, the inhibition result in data set [2] is “Active”. In addition, the IC50 in data set [3] was 1420 nM. Also, in data set [4], the selectivity ratio turned out to be 3.

As to `O=C1c2c(O)ccc3c2[C@H](c2ccc(O)c4c2[C@H]3[C@H]2O[C@H]2C4=O)[C@H]2O[C@@H]12`, the inhibition at 1.5 µg/mL in data set [1] worked out at 97%. Further, in data set [5], the inhibition result is “Active”. The IC50 in data set [3] was 290 nM. In addition, in data set [4], the selectivity ratio is 15.

`O=C1CC[C@]2(O)c3c(ccc(O)c31)-c1ccc(O)c3c1[C@H]2[C@H]1O[C@H]1C3=O`: the inhibition at 0.5 µg/mL in data set [6] came out at 97%. Further, the IC50 in data set [3] stood at 210 nM. Besides, the selectivity ratio in data set [4] amounted to 6.5.

With `O=C1C[C@@H](O)[C@H]2c3c(ccc(O)c31)-c1ccc(O)c3c1[C@H]2[C@H]1O[C@H]1C3=O`, the inhibition at 1.5 µg/mL in data set [1] was 97%. The 50% inhibitory concentration (IC50) in data set [3] is 90 nM. Besides, the selectivity ratio in data set [4] was found to be 50.

With `Cc1cn([C@H]2C[C@H](N=[N+]=[N-])[C@@H](CO)O2)c(=O)[nH]c1=O`, the inhibition result in data set [7] was “Active”.
